This note sets out measurements from ChEMBL document CHEMBL3271955, “Design, synthesis, and correlation analysis of 7-substituted 4-hydroxyquinoline-3-carboxylic acids as inhibitors of cellular respiration” (J Med Chem, 1977).

Data set [1] deals with Ehrlich. Put plainly: Inhibition of respiration in mouse Ehrlich ascites cells after 30 mins incubation at 37 degC by whole cell model. As to conditions: 0.5 h, read-out: I50. Type of data set: functional, cell-based. Summed up:
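Ehrlich ascites cells passaged weekly in Swiss white mice; fluid from 7-10 day tumors, saline-washed, held on ice at ~0.30 g/mL. Cells incubated in glucose-free phosphate Ringer with DMSO vehicle or DMSO plus inhibitor, 30 min at 37 °C. O2 uptake read by oxygen electrode. At least four concentrations in triplicate; I50 by least squares of % inhibition vs concentration.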

The target in data set [2] is T1, Malate dehydrogenase, mitochondrial (Homo sapiens, UniProt P40926).
T1 sequence (P40926 whole entry): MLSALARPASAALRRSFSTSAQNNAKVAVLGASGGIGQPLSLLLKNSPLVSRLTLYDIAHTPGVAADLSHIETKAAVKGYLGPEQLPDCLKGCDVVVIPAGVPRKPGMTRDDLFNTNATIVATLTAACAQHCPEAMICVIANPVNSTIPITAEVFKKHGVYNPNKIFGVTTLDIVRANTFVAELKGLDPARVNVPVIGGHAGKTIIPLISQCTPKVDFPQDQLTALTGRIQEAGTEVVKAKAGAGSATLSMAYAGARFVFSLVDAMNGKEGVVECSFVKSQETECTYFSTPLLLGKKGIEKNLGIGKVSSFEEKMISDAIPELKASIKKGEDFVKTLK
Briefly: Inhibition of malate dehydrogenase (unknown origin) by spectrophotometry. As to conditions: read-out: I50. The essentials: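 Malate dehydrogenase of unstated source diluted in pH 7.4 Tris to give 0.01-0.02 OD/min at 340 nm. Cuvette holds L-malate (2 mM stock), NAD+ (0.80 mM stock) and 0.05 M Tris pH 8.4, with inhibitor in Me2SO, at 25 °C. Reaction started with enzyme; NADH formation read at 340 nm. Four inhibitor levels in triplicate; I50 from least-squares dose-response line.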

Data set [3] is described as follows: Lipophilicity, log P of the compound. Type of data set: physicochemical. As to conditions: octanol/water.

Take `O=C(O)c1cnc2cc(S(=O)(=O)O)ccc2c1O`: the IC50 stood at 1300 µM in data set [1] and 2140 µM in data set [2].
Take `O=C(O)c1cnc2cc(O)ccc2c1O`: the figures for the IC50 in data set [1] and in data set [2] were 910 µM and 490 µM, respectively.
`CN(C)c1ccc2c(O)c(C(=O)O)cnc2c1`: the IC50 in data set [1] came to 470 µM; in data set [2] it was 480 µM.
With `O=C(O)c1ccc2c(O)c(C(=O)O)cnc2c1`, the IC50 was 5770 µM in data set [1] and 1070 µM in data set [2].
Turning to `O=C(O)c1cnc2cc([N+](=O)[O-])ccc2c1O`, the IC50 in data set [1] worked out at 580 µM; in data set [2] it was 1890 µM.
Turning to `NS(=O)(=O)c1ccc2c(O)c(C(=O)O)cnc2c1`, the IC50 in data set [1] came out at 3400 µM; in data set [2], 950 µM.
With `CC(=O)c1ccc2c(O)c(C(=O)O)cnc2c1`, the IC50 in data set [1] turned out to be 790 µM; in data set [2], 910 µM.
Regarding `O=C(O)c1cnc2cc(OCc3ccc(Cl)c(Cl)c3)ccc2c1O`, the IC50 was found to be 15 µM in data set [1] and 5 µM in data set [2].
For `O=C(O)c1cnc2cc(OCc3ccccc3)ccc2c1O` the same measures were 38 µM and 32 µM.
Take `O=C(O)c1cnc2ccccc2c1O`: the logP in data set [3] amounted to 0.23. Further, the IC50 in data set [1] is 1060 µM.
Turning to `NC(=O)c1ccc2c(O)c(C(=O)O)cnc2c1`, the IC50 stood at 5820 µM in data set [1] and 740 µM in data set [2].
In the case of `CS(=O)(=O)c1ccc2c(O)c(C(=O)O)cnc2c1`, the IC50 in data set [1] stood at 1790 µM; in data set [2], 660 µM.
For `O=C(O)c1cnc2cc(Cl)ccc2c1O` the same measures were 140 µM and 3620 µM.
For `O=C(O)c1cnc2cc(F)ccc2c1O` the same measures were 500 µM and 10600 µM.
For the compound `COc1ccc2c(O)c(C(=O)O)cnc2c1`, in data set [1], the IC50 was 520 µM.
